Screens: PubChem BioAssay, Broad Institute
PGC1a acetyl inh = PGC1a acetylation modulation, inhibitor mode; 0.17% of 350,000 active; inhibition, % at 15.6 µM; U2OS PGC1a acetylation, AlphaScreen anti-acetyl-lysine; with virally co-expressed GCN5 acetyltransferase;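 active = every replicate shows inhibition of at least 40%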;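 note: 0% = neutral control wells and 100% = positive control wells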
Casp6 inh = inhibitors of human caspase-6; P55212; purified caspase-6, Z-VEID-R110 cleavage fluorescence; inhibition, % at 12.5 µM; 0.53% of 350,000 active;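 active = mean inhibition across replicates at least about 35%, with every replicate also reaching that limit, limit read from the data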;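 note: 0% = median of neutral control wells and 100% = no fluorescence left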
Target sequence (P55212 24-179 limits assumed): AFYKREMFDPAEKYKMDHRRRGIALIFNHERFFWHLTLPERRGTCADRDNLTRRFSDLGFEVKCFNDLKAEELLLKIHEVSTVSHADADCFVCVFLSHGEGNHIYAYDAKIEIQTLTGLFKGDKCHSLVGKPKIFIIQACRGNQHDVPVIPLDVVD
Target sequence (P55212 194-293 limits assumed): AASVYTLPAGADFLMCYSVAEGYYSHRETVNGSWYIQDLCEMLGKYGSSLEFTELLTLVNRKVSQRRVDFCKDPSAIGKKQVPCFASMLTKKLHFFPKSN
Ecoli rRNA inh = selective bacterial rRNA inhibition in E. coli; E. coli WT GFP vs humanized-ribosome RFP mutants, fluorescence, 24 h; hits give low values; DMSO median 0, no signal -100; GFP signal change (wild-type ribosome), % (no concentration beside the values); 1.6% of 350,000 active; AID 720706;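 active = significant combined selectivity score with lowered wild-type GFP, culture density cut under 30%, mutant RFP and density less affected; inactive = any of these conditions unmet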
S100A4 MyoIIA = S100A4-myosin IIA interaction inhibition. 0.14% of 360,000 active. S100A4/TAMRA-MyoIIA peptide fluorescence polarization. inhibition, % at 10.7 µM. AID 652163;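 active = mean inhibition of at least 70% across replicates, with every replicate also reaching that level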
Target sequence (P26447 whole entry, looked up): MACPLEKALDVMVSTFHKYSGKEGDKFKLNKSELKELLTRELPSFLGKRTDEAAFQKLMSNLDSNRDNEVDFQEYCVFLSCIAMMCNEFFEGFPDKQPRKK
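Test system – S100A4 monomer (human) · Compound – single-point compound testing · Schedule – 5 min incubation before reading · Probe or stimulus – TAMRA-labelled myosin IIA heavy-chain peptide probe, 5 nM · Benchmarks – neutral control DMSO, positive control TFP · Medium – Calcium-containing HEPES buffer, pH 7.2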
ERAP1 inh = inhibitors of human ERAP1 aminopeptidase; inhibition, % at 10.7 µM; recombinant ERAP1, Leu-AMC fluorescence, 60 min; Q9NZ08; 0.15% of 340,000 active;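 active = mean replicate inhibition of at least 30%, or all replicates individually reaching that 30% level; inactive = mean below 30% and not every replicate reaching it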;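 note: 0% = neutral control wells and 100% = L-leucinethiol positive control wells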
ARNT TACC3 PPI = ARNT/TACC3 interaction disruption; inhibition, % at 9.99 µM; AlphaScreen His-ARNT PAS-B/GST-TACC3 binding, luminescence; TACC3 fragment carries E629A point mutation; Q9Y6A5; 0.66% of 390,000 active; AID 623870;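 active = mean inhibition of replicates at least 50% and at least half of replicates each reaching 50%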;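 note: 0% = complete ARNT plus TACC3 wells and 100% = ARNT alone without TACC3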
The depositor's hits bear a star; nt = no result shown. Sampled rows, rich in hits. Any-hit rate of the full collection: about 2.4%.

SMILES | PGC1a acetyl inh | Casp6 inh | Ecoli rRNA inh | S100A4 MyoIIA | ERAP1 inh | ARNT TACC3 PPI
CCNC(=O)C[C@H]1CC[C@H]2[C@H](COc3ccc(NC(=O)c4cc(C)on4)cc3C(=O)N2C)O1 | 0 | -2 | 2 | -3 | 2 | -3
COc1ccc(C(=O)OC(C)CN2CCOCC2)cc1 (stereo unspecified) | 4 | -3 | 5 | 1 | -3 | 1
Cc1cccc(C(=O)NC(C(=O)Nc2nc(-c3ccccn3)cs2)C(C)C)c1 (stereo unspecified) | -3 | -4 | -35* | -22 | 4 | 45
CNC[C@@H]1OCCCC[C@@H](C)Oc2ccc(N(C)C)cc2C(=O)N([C@@H](C)CO)C[C@H]1C | nt | 2 | 6 | -5 | 1 | nt
COC(=O)c1ccc(N2NC(=O)/C(=C/c3ccc(-c4ccc(Cl)c(C(=O)O)c4)o3)C2=O)cc1 | 8 | 58* | 15 | 12 | -2 | 4
C[C@H](C(=O)N(C)C[C@@H]1OCc2ccccc2-c2c(n(C)c3ccccc23)C(=O)N([C@H](C)CO)C[C@@H]1C)c1ccccc1 | nt | nt | 0 | nt | nt | nt
CC(=O)NC[C@H]1[C@@H](c2ccc(C3=CCCCC3)cc2)[C@@H](CO)N1C(=O)C1CCC1 | nt | -2 | -3 | -14 | 0 | nt
C=CC[N+](C)(C)CCCNC(=O)/C=N/O | nt | -146 | 9 | 0 | 69* | -2
O=C(C[C@@H]1C[C@@H]2c3cc(NC(=O)c4ccc5c(c4)OCO5)ccc3O[C@@H]2[C@H](CO)O1)NCc1ccccn1 | -3 | -1 | -1 | 1 | -1 | 4
O=C(NNC(=O)c1ccccc1O)c1ccc(Br)cc1 | 15 | 1 | -24* | 10 | -1 | 2
CCNC(=S)N1CCc2cc(OC)c(OC)cc2C1COc1ccc(F)cc1 (stereo unspecified) | 2 | -2 | -31* | -8 | 0 | 1
O=C(O)c1cccnc1C(=O)O | 3 | 2 | nt | -3 | nt | 50*
[N-]=[N+]=NC[C@H](Cc1ccccc1)N1CC[C@@H](OCc2ccccc2)CCC1=O | nt | 3 | -25* | 8 | -10 | 8
CCOC(=O)c1c(-c2ccc(OC)c(OC)c2)csc1NC(=O)C1CCCO1 (stereo unspecified) | 6 | 3 | -37* | -9 | -4 | 9
O=C(C[C@@H]1C=C[C@H](NC(=O)CN2CCOCC2)[C@@H](CO)O1)NC1CCCCC1 | 17 | 2 | -3 | -5 | 0 | -23
O=C(Nc1ccc2c(c1)OCO2)c1cc(-c2ccncc2)nc2ccccc12 | 8 | 2 | -22* | -2 | 5 | 13
O=C(C[C@H]1CC[C@@H]2NC[C@H](O)COC[C@H]2O1)NCCc1ccccc1 | 3 | 2 | -4 | -14 | -2 | -7
Fc1cccc(Nc2nc(-c3ccncc3)nc3ccccc23)c1 | -9 | 53* | 17 | 6 | -1 | -5
O=C1N[C@H](Cc2ccccc2)COCc2cn(nn2)CC[C@@H]1Cc1cccc(Cl)c1 | nt | nt | 1 | nt | nt | nt
Cc1ccc2cc(C)c3nnc(SCC(=O)c4cccs4)n3c2c1C | nt | -1 | -39* | -2 | -2 | 27
Oc1c(Cl)cc(Cl)cc1C=Nc1ccc(N2CCOCC2)cc1 | 4 | -1 | 17 | -21 | 0 | -3
COc1cc(COC(C)=O)ccc1OC(C)=O | -28 | 0 | nt | -1 | 1 | nt
O=C(C[C@@H]1C[C@@H]2c3cc(NC(=O)NC4CCCCC4)ccc3O[C@@H]2[C@H](CO)O1)NCC(F)(F)F | 4 | -5 | -7 | -7 | 0 | -3
C#CCN1C(=O)S/C(=C\c2ccc(-c3ccc(C(=O)O)cc3C)o2)C1=O | 12 | 58* | -7 | 9 | 6 | -7
CN(C)c1ccc(C2C3CCCc4ccccc4C3=NN2C)cc1 (stereo unspecified) | 6 | 1 | -27* | 0 | 6 | 1
CCCCn1c(N)c(Sc2ccc([N+](=O)[O-])cc2)c(=O)[nH]c1=O | 9 | 1 | 2 | -4 | -1 | -9
CCSc1nnc(-c2cc(Br)ccc2N=Cc2c(C)[nH]n(-c3ccccc3)c2=O)c(=O)[nH]1 | 2 | -2 | -1 | -3 | 2 | 7
